Test results taken from ChEMBL document CHEMBL1154183, “Structure-based optimization of potent and selective inhibitors of the tyrosine kinase erythropoietin producing human hepatocellular carcinoma receptor B4 (EphB4)” (J Med Chem, 2009).
Values belong to the molecule of their own block, whether it stands above or below them.

How the values were obtained:
[1] = molecular target: LIM domain kinase 2 (Homo sapiens) (UniProt P53671); experiment: Binding affinity to LIMK2 assessed as percentage of kinase remaining bound to the bead at 1 uM by T7 phage display based binding assay
Method in brief: (§1)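 Competition binding assay run by a contract lab. Each kinase was expressed as a fusion to T7 phage, full-length for small kinases and catalytic domain for large ones. Phage were mixed with an immobilized known kinase inhibitor on streptavidin magnetic beads and with test compound at a single 1 μM. Kinase/phage still bound to the beads was quantified by qPCR and expressed as % of DMSO control.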

[2] = molecular target: Ribosomal protein S6 kinase alpha-6 (Homo sapiens) (UniProt Q9UK32); experiment: Binding affinity to RSK4 kinase domain 2 C-terminal assessed as percentage of kinase remaining bound to the bead at 1 uM by T7 phage display based binding assay; method in brief: as §1
[3] = molecular target: Tyrosine-protein kinase Tec (Homo sapiens) (UniProt P42680); experiment: Binding affinity to TEC assessed as percentage of kinase remaining bound to the bead at 1 uM by T7 phage display based binding assay; method in brief: as §1
[4] = molecular target: Serine/threonine-protein kinase 32B (Homo sapiens) (UniProt Q9NY57); experiment: Binding affinity to YANK2 assessed as percentage of kinase remaining bound to the bead at 1 uM by T7 phage display based binding assay; method in brief: as §1
Ephrin type-A receptor 1 = Ephrin type-A receptor 1 (Homo sapiens, UniProt P21709); experiment: Inhibition of EphA1 by [gamma33-P]ATP based assay
Ephrin type-A receptor 8 = Ephrin type-A receptor 8 (Homo sapiens, UniProt P29322); experiment: Inhibition of EphA8 by [gamma33-P]ATP based assay
Ephrin type-B receptor 3 = Ephrin type-B receptor 3 (Homo sapiens, UniProt P54753); experiment: Inhibition of EphB3 by [gamma33-P]ATP based assay
Method in brief: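 Radiometric [γ-33P]ATP kinase assay against Eph kinases, following a protocol similar to the Mg-acetate/MgATP filter-binding method.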

[5] = molecular target: Mitogen-activated protein kinase kinase kinase 11 (Homo sapiens) (UniProt Q16584); experiment: Inhibition of MLK3 assessed as remaining enzyme activity at 1 uM relative to DMSO
Method in brief: (§2)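 Radiometric kinase assay run robotically at room temperature for 30 min. Contained 10 mM magnesium acetate and [γ-33P]ATP (800 cpm/pmol) at 5, 20 or 50 μM, chosen per kinase to be at or below its ATP Km. Reactions were started with MgATP, stopped with orthophosphoric acid and spotted onto P81 filters. Result is mean % activity of duplicates at one inhibitor concentration versus DMSO control.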

[6] = molecular target: Cytoplasmic tyrosine-protein kinase BMX (Homo sapiens) (UniProt P51813); experiment: Binding affinity to BMX assessed as percentage of kinase remaining bound to the bead at 1 uM by T7 phage display based binding assay; method in brief: as §1
[7] = molecular target: Epithelial discoidin domain-containing receptor 1 (Homo sapiens) (UniProt Q08345); experiment: Binding affinity to DDR1 assessed as percentage of kinase remaining bound to the bead at 1 uM by T7 phage display based binding assay; method in brief: as §1
[8] = molecular target: Epidermal growth factor receptor (Homo sapiens) (UniProt P00533); experiment: Binding affinity to EGFR assessed as percentage of kinase remaining bound to the bead at 1 uM by T7 phage display based binding assay
Method in brief: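 Kinases expressed as T7 phage fusions (full-length for small kinases, catalytic domain for large). Phage mixed with an immobilized known kinase inhibitor on streptavidin magnetic beads plus test compound at a single 1 μM concentration. Ligand displacement from the ATP site was read by quantitative PCR as % kinase/phage still bead-bound versus DMSO control. Human kinases.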

[9] = molecular target: Tyrosine-protein kinase Fyn (Homo sapiens) (UniProt P06241); experiment: Binding affinity to FYN assessed as percentage of kinase remaining bound to the bead at 1 uM by T7 phage display based binding assay; method in brief: as §1
[10] = molecular target: MAP/microtubule affinity-regulating kinase 3 (Homo sapiens) (UniProt P27448); experiment: Inhibition of MARK3 assessed as remaining enzyme activity at 1 uM relative to DMSO
Method in brief: (§3)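 Radiometric kinase assay run robotically at room temperature for 30 min, linear in time and enzyme. Conditions: 10 mM magnesium acetate, [γ-33P]ATP (800 cpm/pmol) at 5, 20 or 50 μM per kinase, at or below its ATP Km. Started with MgATP and stopped with orthophosphoric acid, then spotted on P81 filters. Reported as mean % activity of duplicates versus DMSO controls.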

[11] = molecular target: Serine/threonine-protein kinase Nek6 (Homo sapiens) (UniProt Q9HC98); experiment: Inhibition of NEK6 assessed as remaining enzyme activity at 1 uM relative to DMSO; method in brief: as §2
[12] = molecular target: Mitogen-activated protein kinase 1 (Homo sapiens) (UniProt P28482); experiment: Inhibition of ERK2 assessed as remaining enzyme activity at 1 uM relative to DMSO; method in brief: as §3
[13] = molecular target: Mitogen-activated protein kinase 11 (Homo sapiens) (UniProt Q15759); experiment: Inhibition of p38beta assessed as remaining enzyme activity at 1 uM relative to DMSO
[14] = molecular target: Mitogen-activated protein kinase 3 (Homo sapiens) (UniProt P27361); experiment: Inhibition of ERK1 assessed as remaining enzyme activity at 3 uM relative to DMSO
Method in brief: (§4)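 Dundee kinase panel, radiometric: [γ-33P]ATP (800 cpm/pmol) at 5, 20 or 50 μM, at or below each kinase's ATP Km; 10 mM magnesium acetate; robotic, room temperature, 30 min. Reactions started with MgATP, stopped with orthophosphoric acid, spotted onto P81 filters. Inhibitor tested at a single concentration; mean % activity of duplicates relative to DMSO control.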

[15] = molecular target: Mitogen-activated protein kinase 8 (Homo sapiens) (UniProt P45983); experiment: Inhibition of JNK1 assessed as remaining enzyme activity at 3 uM relative to DMSO; method in brief: as §4
[16] = molecular target: Ribosomal protein S6 kinase alpha-1 (Homo sapiens) (UniProt Q15418); experiment: Inhibition of RSK1 assessed as remaining enzyme activity at 3 uM relative to DMSO
[17] = molecular target: Rho-associated protein kinase 2 (Homo sapiens) (UniProt O75116); experiment: Inhibition of ROCK2 assessed as remaining enzyme activity at 3 uM relative to DMSO
[18] = molecular target: MAP kinase-interacting serine/threonine-protein kinase 2 (Homo sapiens) (UniProt Q9HBH9); experiment: Inhibition of MNK2 assessed as remaining enzyme activity at 3 uM relative to DMSO; method in brief: as §2
[19] = molecular target: Cyclin-dependent kinase 2 (Homo sapiens) (UniProt P24941); experiment: Inhibition of CDK2 assessed as remaining enzyme activity at 3 uM relative to DMSO; method in brief: as §4
[20] = molecular target: Ephrin type-A receptor 2 (Homo sapiens) (UniProt P29317); experiment: Inhibition of EPHA2 assessed as remaining enzyme activity at 3 uM relative to DMSO; method in brief: as §4
[21] = molecular target: Interleukin-1 receptor-associated kinase 4 (Homo sapiens) (UniProt Q9NWZ3); experiment: Inhibition of IRAK4 assessed as remaining enzyme activity at 3 uM relative to DMSO; method in brief: as §4
[22] = molecular target: NUAK family SNF1-like kinase 1 (Homo sapiens) (UniProt O60285); experiment: Inhibition of NUAK1 assessed as remaining enzyme activity at 3 uM relative to DMSO; method in brief: as §2
[23] = molecular target: Receptor tyrosine-protein kinase erbB-4 (Homo sapiens) (UniProt Q15303); experiment: Inhibition of HER4 assessed as remaining enzyme activity at 3 uM relative to DMSO; method in brief: as §4

Sequence of Ephrin type-A receptor 8 (P29322 whole entry): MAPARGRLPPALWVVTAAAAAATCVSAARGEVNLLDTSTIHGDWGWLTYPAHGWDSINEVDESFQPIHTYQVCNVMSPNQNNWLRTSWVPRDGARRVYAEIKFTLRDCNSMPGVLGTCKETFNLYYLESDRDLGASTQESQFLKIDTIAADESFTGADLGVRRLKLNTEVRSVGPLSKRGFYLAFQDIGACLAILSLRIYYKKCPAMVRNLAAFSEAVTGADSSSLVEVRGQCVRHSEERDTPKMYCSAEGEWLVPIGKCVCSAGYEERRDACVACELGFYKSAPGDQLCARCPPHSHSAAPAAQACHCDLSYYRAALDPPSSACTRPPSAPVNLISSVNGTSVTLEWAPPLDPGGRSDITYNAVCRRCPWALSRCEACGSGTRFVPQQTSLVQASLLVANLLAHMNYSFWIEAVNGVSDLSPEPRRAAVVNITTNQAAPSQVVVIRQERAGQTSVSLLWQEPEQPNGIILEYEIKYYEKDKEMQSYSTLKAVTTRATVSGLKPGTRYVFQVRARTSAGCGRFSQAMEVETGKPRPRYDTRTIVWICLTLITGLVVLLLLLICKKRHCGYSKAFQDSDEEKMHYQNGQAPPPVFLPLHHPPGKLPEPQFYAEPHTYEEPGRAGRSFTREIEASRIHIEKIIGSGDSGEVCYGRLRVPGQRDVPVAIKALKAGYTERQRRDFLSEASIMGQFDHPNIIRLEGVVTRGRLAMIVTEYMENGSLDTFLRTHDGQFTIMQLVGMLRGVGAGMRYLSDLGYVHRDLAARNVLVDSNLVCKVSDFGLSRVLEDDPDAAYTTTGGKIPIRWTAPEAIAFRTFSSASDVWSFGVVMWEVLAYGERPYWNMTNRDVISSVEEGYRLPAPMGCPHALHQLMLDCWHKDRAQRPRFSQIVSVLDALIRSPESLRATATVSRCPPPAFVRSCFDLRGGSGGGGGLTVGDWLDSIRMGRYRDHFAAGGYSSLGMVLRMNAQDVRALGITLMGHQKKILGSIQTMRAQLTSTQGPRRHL
Sequence of Mitogen-activated protein kinase 3 (Homo sapiens) (P27361 whole entry): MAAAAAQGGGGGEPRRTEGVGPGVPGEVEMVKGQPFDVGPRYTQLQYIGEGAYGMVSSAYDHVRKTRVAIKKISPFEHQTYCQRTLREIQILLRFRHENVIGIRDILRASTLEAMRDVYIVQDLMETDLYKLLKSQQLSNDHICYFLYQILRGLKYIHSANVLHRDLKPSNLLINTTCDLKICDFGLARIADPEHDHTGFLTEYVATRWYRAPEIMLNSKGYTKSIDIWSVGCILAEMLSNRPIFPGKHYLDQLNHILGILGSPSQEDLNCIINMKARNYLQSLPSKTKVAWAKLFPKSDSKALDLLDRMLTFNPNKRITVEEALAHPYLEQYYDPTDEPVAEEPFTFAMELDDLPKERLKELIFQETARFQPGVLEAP
Sequence of Mitogen-activated protein kinase 1 (Homo sapiens) (P28482 whole entry): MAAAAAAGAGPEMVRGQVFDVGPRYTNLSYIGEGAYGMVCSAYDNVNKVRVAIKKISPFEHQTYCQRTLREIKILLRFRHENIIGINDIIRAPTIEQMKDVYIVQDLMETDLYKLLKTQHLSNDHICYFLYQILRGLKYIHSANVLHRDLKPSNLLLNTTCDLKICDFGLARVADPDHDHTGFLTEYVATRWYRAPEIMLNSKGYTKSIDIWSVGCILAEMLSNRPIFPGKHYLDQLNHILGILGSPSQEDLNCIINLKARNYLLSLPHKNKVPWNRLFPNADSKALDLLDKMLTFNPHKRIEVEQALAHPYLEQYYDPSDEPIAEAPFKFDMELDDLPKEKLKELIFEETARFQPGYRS
Sequence of Interleukin-1 receptor-associated kinase 4 (Homo sapiens) (Q9NWZ3 whole entry): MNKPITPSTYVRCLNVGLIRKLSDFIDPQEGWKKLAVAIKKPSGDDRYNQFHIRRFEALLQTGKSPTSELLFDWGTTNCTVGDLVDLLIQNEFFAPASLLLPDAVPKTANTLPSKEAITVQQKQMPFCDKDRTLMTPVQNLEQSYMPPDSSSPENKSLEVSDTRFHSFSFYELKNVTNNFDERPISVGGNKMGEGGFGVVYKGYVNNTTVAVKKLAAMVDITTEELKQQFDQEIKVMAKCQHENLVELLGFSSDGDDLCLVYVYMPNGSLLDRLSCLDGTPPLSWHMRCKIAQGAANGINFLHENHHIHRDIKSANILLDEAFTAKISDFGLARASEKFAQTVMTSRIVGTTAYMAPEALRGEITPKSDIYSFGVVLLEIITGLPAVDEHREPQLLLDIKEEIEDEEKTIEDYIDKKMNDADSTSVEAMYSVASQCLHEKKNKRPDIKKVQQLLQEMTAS
Sequence of Mitogen-activated protein kinase kinase kinase 11 (Homo sapiens) (Q16584 whole entry, looked up): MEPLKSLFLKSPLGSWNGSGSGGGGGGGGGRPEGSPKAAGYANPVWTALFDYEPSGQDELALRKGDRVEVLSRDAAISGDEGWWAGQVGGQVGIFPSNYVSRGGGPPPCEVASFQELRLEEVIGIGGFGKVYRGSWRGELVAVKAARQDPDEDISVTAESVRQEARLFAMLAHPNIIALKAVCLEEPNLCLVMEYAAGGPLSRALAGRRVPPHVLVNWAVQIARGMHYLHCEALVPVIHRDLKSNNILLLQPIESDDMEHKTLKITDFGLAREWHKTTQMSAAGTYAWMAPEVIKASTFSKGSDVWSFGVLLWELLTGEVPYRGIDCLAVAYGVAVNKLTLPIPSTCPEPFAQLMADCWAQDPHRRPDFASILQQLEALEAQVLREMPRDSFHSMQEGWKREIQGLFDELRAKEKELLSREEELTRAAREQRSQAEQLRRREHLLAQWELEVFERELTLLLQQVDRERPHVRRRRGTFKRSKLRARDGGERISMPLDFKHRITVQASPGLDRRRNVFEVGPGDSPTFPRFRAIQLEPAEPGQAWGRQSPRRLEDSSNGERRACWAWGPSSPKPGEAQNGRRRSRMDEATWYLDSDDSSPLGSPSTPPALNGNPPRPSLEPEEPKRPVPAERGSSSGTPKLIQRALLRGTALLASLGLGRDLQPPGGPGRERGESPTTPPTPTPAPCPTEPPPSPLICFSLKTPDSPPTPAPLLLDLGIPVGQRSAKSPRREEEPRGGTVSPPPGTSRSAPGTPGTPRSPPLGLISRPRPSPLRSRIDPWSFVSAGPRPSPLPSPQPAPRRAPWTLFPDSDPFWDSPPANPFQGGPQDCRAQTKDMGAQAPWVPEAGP
Sequence of Ribosomal protein S6 kinase alpha-6 (Homo sapiens) (Q9UK32 whole entry, the tested form may be a part): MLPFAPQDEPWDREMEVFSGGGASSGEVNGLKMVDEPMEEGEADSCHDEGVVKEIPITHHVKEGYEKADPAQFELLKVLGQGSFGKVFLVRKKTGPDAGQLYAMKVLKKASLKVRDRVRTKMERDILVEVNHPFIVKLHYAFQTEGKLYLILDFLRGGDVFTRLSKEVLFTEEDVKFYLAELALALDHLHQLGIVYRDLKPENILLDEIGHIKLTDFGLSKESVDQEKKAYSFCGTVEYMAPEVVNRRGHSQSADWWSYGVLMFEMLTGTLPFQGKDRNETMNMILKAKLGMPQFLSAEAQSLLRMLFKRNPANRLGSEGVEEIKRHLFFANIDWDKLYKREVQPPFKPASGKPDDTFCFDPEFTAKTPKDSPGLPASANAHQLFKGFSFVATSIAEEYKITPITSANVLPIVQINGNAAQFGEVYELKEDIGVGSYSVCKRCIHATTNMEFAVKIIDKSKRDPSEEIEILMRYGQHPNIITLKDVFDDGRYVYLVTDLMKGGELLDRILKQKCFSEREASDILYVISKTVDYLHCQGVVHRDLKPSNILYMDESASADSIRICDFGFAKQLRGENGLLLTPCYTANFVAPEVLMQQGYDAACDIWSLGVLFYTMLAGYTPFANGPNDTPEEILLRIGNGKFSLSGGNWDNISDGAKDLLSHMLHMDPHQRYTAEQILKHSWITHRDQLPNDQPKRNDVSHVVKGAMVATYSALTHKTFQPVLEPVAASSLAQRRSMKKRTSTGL
Sequence of Ephrin type-B receptor 3 (P54753 whole entry): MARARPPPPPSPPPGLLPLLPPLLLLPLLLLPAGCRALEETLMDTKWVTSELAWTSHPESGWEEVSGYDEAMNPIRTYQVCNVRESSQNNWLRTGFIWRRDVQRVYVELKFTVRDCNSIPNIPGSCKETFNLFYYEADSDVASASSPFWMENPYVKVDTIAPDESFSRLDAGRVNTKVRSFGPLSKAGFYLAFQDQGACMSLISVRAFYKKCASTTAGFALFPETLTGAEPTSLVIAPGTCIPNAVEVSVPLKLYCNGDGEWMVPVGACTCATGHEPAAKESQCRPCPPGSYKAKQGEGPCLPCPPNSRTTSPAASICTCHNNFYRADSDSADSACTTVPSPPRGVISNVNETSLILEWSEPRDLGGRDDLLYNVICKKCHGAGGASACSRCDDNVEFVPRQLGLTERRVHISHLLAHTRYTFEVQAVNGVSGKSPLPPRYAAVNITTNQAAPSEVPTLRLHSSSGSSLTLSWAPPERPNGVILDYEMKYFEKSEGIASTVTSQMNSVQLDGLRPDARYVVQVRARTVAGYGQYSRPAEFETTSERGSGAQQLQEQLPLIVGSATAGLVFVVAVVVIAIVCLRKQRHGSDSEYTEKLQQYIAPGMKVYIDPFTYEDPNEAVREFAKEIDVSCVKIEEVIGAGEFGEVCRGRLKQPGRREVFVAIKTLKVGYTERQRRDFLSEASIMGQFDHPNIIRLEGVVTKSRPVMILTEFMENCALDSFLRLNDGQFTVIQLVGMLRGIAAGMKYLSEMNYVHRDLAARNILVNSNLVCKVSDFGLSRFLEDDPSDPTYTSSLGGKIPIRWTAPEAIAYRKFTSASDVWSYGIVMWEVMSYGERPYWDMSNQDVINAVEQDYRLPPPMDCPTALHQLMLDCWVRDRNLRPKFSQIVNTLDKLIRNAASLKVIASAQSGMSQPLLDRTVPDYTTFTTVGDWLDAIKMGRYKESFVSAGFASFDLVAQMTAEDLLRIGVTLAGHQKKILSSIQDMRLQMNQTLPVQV

Activity [1]: 78%
Activity [2]: 5.8%
Activity [3]: 100%
Activity [4]: 89%
IC50 (Ephrin type-A receptor 1): 2.9 nM
IC50 (Ephrin type-A receptor 8): 4.5 nM
IC50 (Ephrin type-B receptor 3): 15 nM
Activity [5]: 101%
Activity [6]: 55%
Activity [7]: 1.4%
Activity [8]: 8.6%
Activity [9]: 0.25%
Activity [10]: 96%
Activity [11]: 89%
Activity [12]: 93%
Activity [13]: 83%
Compound: COc1ccccc1-n1c(-c2cc(O)ccc2C)cn2c3c(=O)[nH]c(=O)n(C)c3nc12

Activity [14]: 97%
Activity [15]: 106%
Activity [16]: 83%
Activity [17]: 94%
Activity [18]: 85%
Activity [19]: 97%
Activity [20]: 10%
Activity [21]: 93%
Activity [22]: 140%
Activity [23]: 45%
Compound: COc1ccccc1-n1c(-c2ccccc2C)cn2c3c(=O)[nH]c(=O)n(C)c3nc12
